system: CCRF-CEM; experiment: Effective concentration required to inhibit HIV-2 ROD in CEM cell culture; type: functional, cell-based; conditions: Homo sapiens
How it was run: (§1)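 CEM cells (4 × 10^5/mL) infected at ~100 CCID50/mL and mixed with compound dilutions. Giant cell formation scored microscopically at day 4. EC50 = concentration inhibiting virus-induced cytopathicity by 50%.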

Structure (SMILES)	EC50
Cc1cn([C@@H]2O[C@H](CO[Si](C)(C)C(C)(C)C)C3(OS(=O)(=O)C=C3N)[C@H]2O[Si](C)(C)C(C)(C)C)c(=O)[nH]c1=O (some centres not stated)	> 10 µM
CCOC(=O)CN1C(=O)CN(C(=O)NC2=CS(=O)(=O)O[C@@]23[C@@H](CO[Si](C)(C)C(C)(C)C)O[C@@H](n2cc(C)c(=O)n(C)c2=O)[C@@H]3O[Si](C)(C)C(C)(C)C)C1=O	> 2 µM
CCOC(=O)CNC(=O)NC1=CS(=O)(=O)O[C@@]12[C@@H](CO[Si](C)(C)C(C)(C)C)O[C@@H](n1cc(C)c(=O)n(C)c1=O)[C@@H]2O[Si](C)(C)C(C)(C)C	> 2 µM
Cc1cn([C@@H]2O[C@H](CO[Si](C)(C)C(C)(C)C)[C@@]3(OS(=O)(=O)C=C3NC(=O)c3ccccc3)[C@H]2O[Si](C)(C)C(C)(C)C)c(=O)n(C)c1=O	> 5 µM
Cc1cn([C@@H]2O[C@H](CO[Si](C)(C)C(C)(C)C)[C@@]3(OS(=O)(=O)C=C3NCC(=O)OCc3ccccc3)[C@H]2O[Si](C)(C)C(C)(C)C)c(=O)n(C)c1=O	> 250 µM

system: MT4; experiment: Effective concentration required to inhibit HIV-2 ROD in MT-4 cell culture; type: functional, cell-based; conditions: Homo sapiens
How it was run: (§2)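 MT-4 cells (3 × 10^5/mL) infected at ~100 CCID50/mL and mixed with compound dilutions. Cytopathicity read by trypan blue exclusion at day 5. EC50 = concentration giving 50% protection against virus-induced loss of viability.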

Structure (SMILES)	EC50
Cc1cn([C@@H]2O[C@H](CO[Si](C)(C)C(C)(C)C)C3(OS(=O)(=O)C=C3N)[C@H]2O[Si](C)(C)C(C)(C)C)c(=O)[nH]c1=O (some centres not stated)	> 10 µM
CCOC(=O)CN1C(=O)CN(C(=O)NC2=CS(=O)(=O)O[C@@]23[C@@H](CO[Si](C)(C)C(C)(C)C)O[C@@H](n2cc(C)c(=O)n(C)c2=O)[C@@H]3O[Si](C)(C)C(C)(C)C)C1=O	> 2 µM
CCOC(=O)CNC(=O)NC1=CS(=O)(=O)O[C@@]12[C@@H](CO[Si](C)(C)C(C)(C)C)O[C@@H](n1cc(C)c(=O)n(C)c1=O)[C@@H]2O[Si](C)(C)C(C)(C)C	> 2 µM
Cc1cn([C@@H]2O[C@H](CO[Si](C)(C)C(C)(C)C)[C@@]3(OS(=O)(=O)C=C3NC(=O)c3ccccc3)[C@H]2O[Si](C)(C)C(C)(C)C)c(=O)n(C)c1=O	> 5 µM
Cc1cn([C@@H]2O[C@H](CO[Si](C)(C)C(C)(C)C)[C@@]3(OS(=O)(=O)C=C3NCC(=O)OCc3ccccc3)[C@H]2O[Si](C)(C)C(C)(C)C)c(=O)n(C)c1=O	> 250 µM

system: MT4; experiment: Cytostatic concentration required to inhibit MT-4 cell proliferation; type: functional; conditions: Homo sapiens
How it was run: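 Mock-infected MT-4 cells (3 × 10^5/mL) incubated with compound dilutions for 5 days. Viable cells counted by trypan blue exclusion. CC50 = concentration reducing viable MT-4 cell number by 50%.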

Structure (SMILES)	CC50
Cc1cn([C@@H]2O[C@H](CO[Si](C)(C)C(C)(C)C)C3(OS(=O)(=O)C=C3N)[C@H]2O[Si](C)(C)C(C)(C)C)c(=O)[nH]c1=O (some centres not stated)	12 µM
CCOC(=O)CN1C(=O)CN(C(=O)NC2=CS(=O)(=O)O[C@@]23[C@@H](CO[Si](C)(C)C(C)(C)C)O[C@@H](n2cc(C)c(=O)n(C)c2=O)[C@@H]3O[Si](C)(C)C(C)(C)C)C1=O	1.43 µM
CCOC(=O)CNC(=O)NC1=CS(=O)(=O)O[C@@]12[C@@H](CO[Si](C)(C)C(C)(C)C)O[C@@H](n1cc(C)c(=O)n(C)c1=O)[C@@H]2O[Si](C)(C)C(C)(C)C	3.78 µM
Cc1cn([C@@H]2O[C@H](CO[Si](C)(C)C(C)(C)C)[C@@]3(OS(=O)(=O)C=C3NC(=O)c3ccccc3)[C@H]2O[Si](C)(C)C(C)(C)C)c(=O)n(C)c1=O	4.9 µM
Cc1cn([C@@H]2O[C@H](CO[Si](C)(C)C(C)(C)C)[C@@]3(OS(=O)(=O)C=C3NCC(=O)OCc3ccccc3)[C@H]2O[Si](C)(C)C(C)(C)C)c(=O)n(C)c1=O	> 250 µM

system: HEL; experiment: Cytostatic concentration required to inhibit HEL cell proliferation; type: functional; conditions: Homo sapiens
How it was run: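 HEL fibroblasts seeded at 5 × 10^3 cells/well and grown 24 h, then given compound in duplicate. After 3 days at 37 °C in 5% CO2, cell number read on a Coulter counter. CC50 = concentration reducing cell growth by 50%.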

Structure (SMILES)	CC50
CCOC(=O)CN1C(=O)CN(C(=O)NC2=CS(=O)(=O)O[C@@]23[C@@H](CO[Si](C)(C)C(C)(C)C)O[C@@H](n2cc(C)c(=O)n(C)c2=O)[C@@H]3O[Si](C)(C)C(C)(C)C)C1=O	2.5 µM
CCOC(=O)CNC(=O)NC1=CS(=O)(=O)O[C@@]12[C@@H](CO[Si](C)(C)C(C)(C)C)O[C@@H](n1cc(C)c(=O)n(C)c1=O)[C@@H]2O[Si](C)(C)C(C)(C)C	13 µM
Cc1cn([C@@H]2O[C@H](CO[Si](C)(C)C(C)(C)C)[C@@]3(OS(=O)(=O)C=C3NC(=O)c3ccccc3)[C@H]2O[Si](C)(C)C(C)(C)C)c(=O)n(C)c1=O	9.7 µM
Cc1cn([C@@H]2O[C@H](CO[Si](C)(C)C(C)(C)C)[C@@]3(OS(=O)(=O)C=C3NCC(=O)OCc3ccccc3)[C@H]2O[Si](C)(C)C(C)(C)C)c(=O)n(C)c1=O	> 200 µM

system: HEL; experiment: Effective concentration required to inhibit HCMV AD-169 in HEL Cells; type: functional, cell-based; conditions: Homo sapiens
How it was run: (§3)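 Confluent HEL cells infected with HCMV at 100 PFU/well. After 1-2 h, residual virus removed and MEM with 2% inactivated FCS added, with compound in duplicate at 5-fold dilution steps. After 7 days at 37 °C in 5% CO2, cells fixed with ethanol and Giemsa-stained; plaques or CPE scored microscopically. IC50 interpolated graphically; mean of two independent experiments.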

Structure (SMILES)	EC50
CCOC(=O)CN1C(=O)CN(C(=O)NC2=CS(=O)(=O)O[C@@]23[C@@H](CO[Si](C)(C)C(C)(C)C)O[C@@H](n2cc(C)c(=O)n(C)c2=O)[C@@H]3O[Si](C)(C)C(C)(C)C)C1=O	0.29 µM
CCOC(=O)CNC(=O)NC1=CS(=O)(=O)O[C@@]12[C@@H](CO[Si](C)(C)C(C)(C)C)O[C@@H](n1cc(C)c(=O)n(C)c1=O)[C@@H]2O[Si](C)(C)C(C)(C)C	> 3.2 µM
Cc1cn([C@@H]2O[C@H](CO[Si](C)(C)C(C)(C)C)[C@@]3(OS(=O)(=O)C=C3NC(=O)c3ccccc3)[C@H]2O[Si](C)(C)C(C)(C)C)c(=O)n(C)c1=O	1.3 µM
Cc1cn([C@@H]2O[C@H](CO[Si](C)(C)C(C)(C)C)[C@@]3(OS(=O)(=O)C=C3NCC(=O)OCc3ccccc3)[C@H]2O[Si](C)(C)C(C)(C)C)c(=O)n(C)c1=O	> 400 µM

system: HEL; experiment: Effective concentration required to inhibit HCMV Davis in HEL Cells; type: functional, cell-based; conditions: Homo sapiens; how it was run: as §3

Structure (SMILES)	EC50
CCOC(=O)CN1C(=O)CN(C(=O)NC2=CS(=O)(=O)O[C@@]23[C@@H](CO[Si](C)(C)C(C)(C)C)O[C@@H](n2cc(C)c(=O)n(C)c2=O)[C@@H]3O[Si](C)(C)C(C)(C)C)C1=O	0.32 µM
CCOC(=O)CNC(=O)NC1=CS(=O)(=O)O[C@@]12[C@@H](CO[Si](C)(C)C(C)(C)C)O[C@@H](n1cc(C)c(=O)n(C)c1=O)[C@@H]2O[Si](C)(C)C(C)(C)C	> 3.2 µM
Cc1cn([C@@H]2O[C@H](CO[Si](C)(C)C(C)(C)C)[C@@]3(OS(=O)(=O)C=C3NC(=O)c3ccccc3)[C@H]2O[Si](C)(C)C(C)(C)C)c(=O)n(C)c1=O	1.2 µM
Cc1cn([C@@H]2O[C@H](CO[Si](C)(C)C(C)(C)C)[C@@]3(OS(=O)(=O)C=C3NCC(=O)OCc3ccccc3)[C@H]2O[Si](C)(C)C(C)(C)C)c(=O)n(C)c1=O	> 400 µM

system: HEL; experiment: Minimal cytotoxic concentration required to cause microscopically visible alteration of cell morphology in HEL Cells; type: functional; conditions: Homo sapiens
How it was run: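 Uninfected HEL cells exposed to compound. Minimum cytotoxic concentration is the lowest level giving a microscopically detectable change in cell morphology.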

Structure (SMILES)	MCC
CCOC(=O)CN1C(=O)CN(C(=O)NC2=CS(=O)(=O)O[C@@]23[C@@H](CO[Si](C)(C)C(C)(C)C)O[C@@H](n2cc(C)c(=O)n(C)c2=O)[C@@H]3O[Si](C)(C)C(C)(C)C)C1=O	≥ 3.2 µM
CCOC(=O)CNC(=O)NC1=CS(=O)(=O)O[C@@]12[C@@H](CO[Si](C)(C)C(C)(C)C)O[C@@H](n1cc(C)c(=O)n(C)c1=O)[C@@H]2O[Si](C)(C)C(C)(C)C	16 µM
Cc1cn([C@@H]2O[C@H](CO[Si](C)(C)C(C)(C)C)[C@@]3(OS(=O)(=O)C=C3NC(=O)c3ccccc3)[C@H]2O[Si](C)(C)C(C)(C)C)c(=O)n(C)c1=O	≥ 3.2 µM
Cc1cn([C@@H]2O[C@H](CO[Si](C)(C)C(C)(C)C)[C@@]3(OS(=O)(=O)C=C3NCC(=O)OCc3ccccc3)[C@H]2O[Si](C)(C)C(C)(C)C)c(=O)n(C)c1=O	≥ 400 µM

system: CCRF-CEM; experiment: Effective concentration required to inhibit HIV-1 IIIB in CEM cell culture; type: functional, cell-based; conditions: Homo sapiens; how it was run: as §1

Structure (SMILES)	EC50
CCOC(=O)CN1C(=O)CN(C(=O)NC2=CS(=O)(=O)O[C@@]23[C@@H](CO[Si](C)(C)C(C)(C)C)O[C@@H](n2cc(C)c(=O)n(C)c2=O)[C@@H]3O[Si](C)(C)C(C)(C)C)C1=O	0.24 µM
CCOC(=O)CNC(=O)NC1=CS(=O)(=O)O[C@@]12[C@@H](CO[Si](C)(C)C(C)(C)C)O[C@@H](n1cc(C)c(=O)n(C)c1=O)[C@@H]2O[Si](C)(C)C(C)(C)C	> 2 µM
Cc1cn([C@@H]2O[C@H](CO[Si](C)(C)C(C)(C)C)[C@@]3(OS(=O)(=O)C=C3NC(=O)c3ccccc3)[C@H]2O[Si](C)(C)C(C)(C)C)c(=O)n(C)c1=O	> 5 µM
Cc1cn([C@@H]2O[C@H](CO[Si](C)(C)C(C)(C)C)[C@@]3(OS(=O)(=O)C=C3NCC(=O)OCc3ccccc3)[C@H]2O[Si](C)(C)C(C)(C)C)c(=O)n(C)c1=O	6.7 µM

system: CCRF-CEM; experiment: Cytostatic concentration required to inhibit CEM cell proliferation; type: functional; conditions: Homo sapiens
How it was run: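 CEM cells, mock-infected, grown with serial compound dilutions for 4 days. CC50 taken as the concentration that inhibits CEM cell proliferation by 50%.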

Structure (SMILES)	CC50
CCOC(=O)CN1C(=O)CN(C(=O)NC2=CS(=O)(=O)O[C@@]23[C@@H](CO[Si](C)(C)C(C)(C)C)O[C@@H](n2cc(C)c(=O)n(C)c2=O)[C@@H]3O[Si](C)(C)C(C)(C)C)C1=O	1.42 µM
CCOC(=O)CNC(=O)NC1=CS(=O)(=O)O[C@@]12[C@@H](CO[Si](C)(C)C(C)(C)C)O[C@@H](n1cc(C)c(=O)n(C)c1=O)[C@@H]2O[Si](C)(C)C(C)(C)C	5.02 µM
Cc1cn([C@@H]2O[C@H](CO[Si](C)(C)C(C)(C)C)[C@@]3(OS(=O)(=O)C=C3NC(=O)c3ccccc3)[C@H]2O[Si](C)(C)C(C)(C)C)c(=O)n(C)c1=O	4.91 µM
Cc1cn([C@@H]2O[C@H](CO[Si](C)(C)C(C)(C)C)[C@@]3(OS(=O)(=O)C=C3NCC(=O)OCc3ccccc3)[C@H]2O[Si](C)(C)C(C)(C)C)c(=O)n(C)c1=O	> 250 µM

system: MT4; experiment: Effective concentration required to inhibit HIV-1 IIIB in MT-4 cell culture; type: functional, cell-based; conditions: Homo sapiens; how it was run: as §2

Structure (SMILES)	EC50
CCOC(=O)CN1C(=O)CN(C(=O)NC2=CS(=O)(=O)O[C@@]23[C@@H](CO[Si](C)(C)C(C)(C)C)O[C@@H](n2cc(C)c(=O)n(C)c2=O)[C@@H]3O[Si](C)(C)C(C)(C)C)C1=O	0.88 µM
CCOC(=O)CNC(=O)NC1=CS(=O)(=O)O[C@@]12[C@@H](CO[Si](C)(C)C(C)(C)C)O[C@@H](n1cc(C)c(=O)n(C)c1=O)[C@@H]2O[Si](C)(C)C(C)(C)C	> 2 µM
Cc1cn([C@@H]2O[C@H](CO[Si](C)(C)C(C)(C)C)[C@@]3(OS(=O)(=O)C=C3NC(=O)c3ccccc3)[C@H]2O[Si](C)(C)C(C)(C)C)c(=O)n(C)c1=O	> 5 µM

— ChEMBL document CHEMBL1142666, “Novel [2',5'-bis-O-(tert-butyldimethylsilyl)-beta-D-ribofuranosyl]- 3'-spiro-5''-(4''-amino-1'',2''-oxathiole-2'',2" -dioxide) derivatives with anti-HIV-1 and anti-human-cytomegalovirus activity” (J Med Chem, 2005)
